Experimental data collected from several papers.
Each line is one published result; the experiments were not run side by side.
CDK2 with cyclin A2: Cyclin-dependent kinase 2, with cyclin A2 (CDK2, Homo sapiens, UniProt P24941)
ST14: Suppressor of tumorigenicity 14 protein (ST14, Homo sapiens, UniProt Q9Y5Y6)

The remaining binding of `C=CC(=O)N1CCC(COCC(=O)N2CCN(c3nc(-c4cnc(N)nc4C(F)F)nc(N4CCOC[C@@H]4C)n3)CC2)CC1` is reported as 79% (ALK tyrosine kinase receptor (ALK, Homo sapiens, UniProt Q9UM73, C1156Y); binding, competition with immobilised ligand; 1 µM).
With `Cc1cc([C@@H](C)Nc2ccccc2C(=O)O)c2nc(N3CCC(F)(F)CC3)c(C#N)c(=O)n2c1` the remaining binding was 98% (Cyclin-dependent kinase 2 (CDK2, Homo sapiens, UniProt P24941); binding, competition with immobilised ligand; 10 µM).
`CC(=O)Nc1c(N)nc(SCC(=O)NN)[nH]c1=O` gave an inhibition of 22.9% (CDK2 with cyclin A2; enzyme activity, inhibitor; 10 nM).
`COc1cc(-c2cncc3c2CN(C)Cc2cc(N4CCNCC4)ccc2-3)cc(OC)c1OC` gave a remaining activity of 103% (Dual specificity protein kinase CLK3 (CLK3, Homo sapiens, UniProt P49761); enzyme activity, inhibitor; 1 µM).
The remaining activity of `N=C(N)NCCC[C@H](NC(=O)[C@H](CCC1CCCCC1)NC(=O)[C@H](Cc1cscn1)NC(=O)CCc1ccccc1)C(=O)c1nc2ccccc2s1` is reported as 5% (ST14; enzyme activity, inhibitor; 0.1 µM).
The remaining activity of `CNc1ncc2c(/C=C/C(=O)N3CCC(OC)CC3)nn(Cc3cccc(C(F)(F)F)c3)c2n1` is reported as 98% (Angiopoietin-1 receptor (TEK, Homo sapiens, UniProt Q02763); enzyme activity, inhibitor, radiometric; 1 µM).
`N=C(N)NCCC[C@H](NC(=O)C1(NC(=O)[C@H](Cc2cscn2)NC(=O)CCc2ccccc2)CC1)C(=O)c1nc2ccccc2s1` gave a remaining activity of 19% (ST14; enzyme activity, inhibitor; 0.1 µM).
`CNC(=O)c1cc(Oc2ccc(NC(=O)Nc3ccc(Cl)c(C(F)(F)F)c3)cc2)ccn1` gave an inhibition of 12.3% (CDK2 with cyclin A2; enzyme activity, inhibitor; 200 pM).
For `N=C(N)NCCC[C@H](NC(=O)[C@@H](CC1CCCCC1)NC(=O)[C@H](Cc1cscn1)NC(=O)CCc1ccccc1)C(=O)c1nc2ccccc2s1`, the remaining activity was 95% (ST14; enzyme activity, inhibitor; 0.1 µM).
`CC(=O)Nc1c(N)nc(SCC(=O)N/N=C/c2ccc([N+](=O)[O-])cc2)[nH]c1=O` has an inhibition of 15% (CDK2 with cyclin A2; enzyme activity, inhibitor; 10 nM).
